Measured values as given in ChEMBL document CHEMBL1240350, “In vitro activity of CEM-101 against Streptococcus pneumoniae and Streptococcus pyogenes with defined macrolide resistance mechanisms” (Antimicrob Agents Chemother, 2010).
≈ marks a conversion by molar mass, not a printed value.

Experiments:
Streptococcus pneumoniae [1] = assay: Antibacterial activity against penicillin-intermediate Streptococcus pneumoniae after overnight incubation by agar dilution method; type: functional
In short: (§1)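 Agar dilution on Mueller-Hinton agar supplemented with 5% sheep blood, inoculum 10^4 CFU/spot, read after overnight incubation at 35°C in ambient air. Clinical isolates with defined genotypes; S. pneumoniae ATCC 49619 quality control strain included in each run. MIC50/MIC90 are MICs inhibiting 50% and 90% of isolates.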

Streptococcus pneumoniae [2] = assay: Antibacterial activity against quinolone-susceptible Streptococcus pneumoniae after overnight incubation by agar dilution method; type: functional
In short: (§2)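 Agar dilution on Mueller-Hinton agar supplemented with 5% sheep blood. Inoculum 10^4 CFU/spot, incubated overnight at 35°C in ambient air. Test strains were clinical pneumococcal isolates. S. pneumoniae ATCC 49619 was included as the quality control strain in each run. MIC range, MIC50 and MIC90 were reported for each susceptibility category.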

Streptococcus pneumoniae [3] = assay: Antibacterial activity against quinolone-resistant Streptococcus pneumoniae after overnight incubation by agar dilution method; type: functional; in short: as §2
Streptococcus pneumoniae [4] = assay: Antibacterial activity against macrolide-resistant Streptococcus pneumoniae harboring mef(A) gene after overnight incubation by agar dilution method; type: functional
In short: (§3)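 Agar dilution MICs on Mueller-Hinton agar with 5% sheep blood. Inoculum 10^4 CFU/spot, incubated overnight at 35°C in ambient air. Clinical S. pneumoniae or group A streptococcal isolates; resistance genotypes (erm(B), erm(A), mef(A)/mef(E)) were assigned by PCR. S. pneumoniae ATCC 49619 served as QC strain in each run. Range, MIC50 and MIC90 reported per phenotype group.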

Streptococcus pyogenes [5] = assay: Antibacterial activity against macrolide-susceptible Streptococcus pyogenes after overnight incubation by agar dilution method; type: functional; in short: as §1
Streptococcus pyogenes [6] = assay: Antibacterial activity against Streptococcus pyogenes harboring erm(A) gene after overnight incubation by agar dilution method; type: functional
In short: (§4)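 Clinical isolates collected 1998–2008, with macrolide-resistance genes confirmed by PCR. MICs by agar dilution on Mueller-Hinton agar with 5% sheep blood. Inoculum 10^4 CFU/spot, incubated overnight at 35°C in ambient air. S. pneumoniae ATCC 49619 was the quality-control strain in every run.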

Streptococcus pyogenes [7] = assay: Antibacterial activity against Streptococcus pyogenes harboring mutation in L4 ribosomal protein after overnight incubation by agar dilution method; type: functional; in short: as §4
Streptococcus pyogenes [8] = assay: Antibacterial activity against macrolide-resistant Streptococcus pyogenes harboring mef(A) gene after overnight incubation by agar dilution method; type: functional; in short: as §3
Streptococcus pyogenes [9] = assay: Antibacterial activity against macrolide-resistant Streptococcus pyogenes harboring erm(A) gene after overnight incubation by agar dilution method; type: functional; in short: as §3
Streptococcus pneumoniae [10] = assay: Antibacterial activity against macrolide-susceptible Streptococcus pneumoniae 1077 after overnight incubation by agar dilution method; type: functional
Streptococcus pneumoniae [11] = assay: Antibacterial activity against macrolide-susceptible Streptococcus pneumoniae 1077 after 49 passages and 10 compound-free subculturing by retest method; type: functional
Streptococcus pneumoniae [12] = assay: Antibacterial activity against macrolide-resistant Streptococcus pneumoniae 1076 harboring erm(B) and mef(A) gene after 14 passages and 10 compound-free subculturing by retest method; type: functional
In short: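 Multistep selection by daily serial passage in subinhibitory drug concentrations. Medium was cation-adjusted Mueller-Hinton broth plus 5% lysed horse blood. Each day the next inoculum came from the tube 1–2 dilutions below the MIC whose turbidity matched the growth control, for up to 50 days. Clone MICs by CLSI macrodilution; identity to the parent confirmed by SmaI PFGE.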

Streptococcus pneumoniae [13] = assay: Antibacterial activity against macrolide-resistant Streptococcus pneumoniae 2686 harboring mutation in L4 ribosomal protein after 14 passages and 10 compound-free subculturing by retest method; type: functional
Streptococcus pneumoniae [14] = assay: Antibacterial activity against macrolide-resistant Streptococcus pneumoniae 2686 harboring mutation in L4 ribosomal protein after 25 passages and 10 compound-free subculturing by retest method; type: functional
Streptococcus pneumoniae [15] = assay: Antibacterial activity against macrolide-susceptible Streptococcus pneumoniae 7127 harboring S20N mutation in L4 ribosomal protein and A105V mutation in L22 ribosomal protein after 15 passages and 10 compound-free subculturing by retest method; type: functional
Streptococcus pneumoniae [16] = assay: Antibacterial activity against macrolide-susceptible Streptococcus pneumoniae 7127 harboring S20N mutation in L4 ribosomal protein and A105V mutation in L22 ribosomal protein after 43 passages and 10 compound-free subculturing by retest method; type: functional
Streptococcus pneumoniae [17] = assay: Antibacterial activity against macrolide-resistant Streptococcus pneumoniae 3009 harboring mutation in 23S rRNA after 20 passages and 10 compound-free subculturing by retest method; type: functional
Streptococcus pneumoniae [18] = assay: Antibacterial activity against macrolide-resistant Streptococcus pneumoniae 1076 harboring erm(B) and mef(A) gene after overnight incubation by agar dilution method; type: functional
Streptococcus pneumoniae [19] = assay: Antibacterial activity against macrolide-resistant Streptococcus pneumoniae 1635 harboring erm(A) gene after overnight incubation by agar dilution method; type: functional
Streptococcus pneumoniae [20] = assay: Antibacterial activity against macrolide-resistant Streptococcus pneumoniae 3009 harboring mutation in 23S rRNA after overnight incubation by agar dilution method; type: functional
Streptococcus pyogenes [21] = assay: Antibacterial activity against macrolide-susceptible Streptococcus pyogenes 2132 after 28 passages and 10 compound-free subculturing by retest method
Streptococcus pyogenes [22] = assay: Antibacterial activity against macrolide-resistant Streptococcus pyogenes 2368 harboring erm(B) gene after overnight incubation by agar dilution method
Streptococcus pyogenes [23] = assay: Antibacterial activity against macrolide-resistant Streptococcus pyogenes 2094 harboring erm(A) gene after overnight incubation by agar dilution method
Streptococcus pyogenes [24] = assay: Antibacterial activity against macrolide-resistant Streptococcus pyogenes 2368 harboring erm(B) gene after 6 passages and 10 compound-free subculturing by retest method
Streptococcus pyogenes [25] = assay: Antibacterial activity against macrolide-resistant Streptococcus pyogenes 237 harboring mutation in L4 ribosomal protein after 20 passages and 10 compound-free subculturing by retest method
Streptococcus pyogenes [26] = assay: Antibacterial activity against macrolide-resistant Streptococcus pyogenes 237 harboring mutation in L4 ribosomal protein after 43 passages and 10 compound-free subculturing by retest method
Streptococcus pyogenes [27] = assay: Antibacterial activity against macrolide-resistant Streptococcus pyogenes 237 harboring mutation in L4 ribosomal protein after 50 passages following overnight incubation by agar dilution method
Streptococcus pneumoniae [28] = assay: Antibacterial activity against Streptococcus pneumoniae harboring erm(B) gene after overnight incubation by agar dilution method; type: functional; in short: as §4
Streptococcus pneumoniae [29] = assay: Antibacterial activity against macrolide-resistant Streptococcus pneumoniae harboring erm(B) and mef(A) gene after overnight incubation by agar dilution method; type: functional; in short: as §3
Streptococcus pyogenes [30] = assay: Antibacterial activity against macrolide-susceptible Streptococcus pyogenes 2132 after 50 passages following overnight incubation by agar dilution method
Streptococcus pyogenes [31] = assay: Antibacterial activity against macrolide-resistant Streptococcus pyogenes 2011 harboring mef(A) gene after 50 passages following overnight incubation by agar dilution method

Compound | MIC50 (Streptococcus pneumoniae [1]) [µg/mL] | MIC90 (Streptococcus pneumoniae [1]) [µg/mL] | MIC50 (Streptococcus pneumoniae [2]) [µg/mL] | MIC90 (Streptococcus pneumoniae [2]) [µg/mL] | MIC50 (Streptococcus pneumoniae [3]) [µg/mL] | MIC50 (Streptococcus pneumoniae [4]) [µg/mL] | MIC90 (Streptococcus pneumoniae [4]) [µg/mL] | MIC50 (Streptococcus pyogenes [5]) [µg/mL] | MIC90 (Streptococcus pyogenes [5]) [µg/mL] | MIC50 (Streptococcus pyogenes [6]) [µg/mL] | MIC90 (Streptococcus pyogenes [6]) [µg/mL] | MIC (Streptococcus pyogenes [7]) [µg/mL] | MIC50 (Streptococcus pyogenes [9]) [µg/mL] | MIC90 (Streptococcus pyogenes [9]) [µg/mL] | MIC (Streptococcus pneumoniae [10]) [µg/mL] | MIC (Streptococcus pneumoniae [11]) [µg/mL] | MIC (Streptococcus pneumoniae [12]) [µg/mL] | MIC (Streptococcus pneumoniae [13]) [µg/mL] | MIC (Streptococcus pneumoniae [14]) [µg/mL] | MIC (Streptococcus pneumoniae [15]) [µg/mL] | also measured
CC[C@H]1OC(=O)[C@H](C)[C@@H](O[C@H]2C[C@@](C)(OC)[C@@H](O)[C@H](C)O2)[C@H](C)[C@@H](O[C@@H]2O[C@H](C)C[C@H](N(C)C)[C@H]2O)[C@](C)(O)C[C@@H](C)CN(C)[C@H](C)[C@@H](O)[C@]1(C)O [AZITHROMYCIN] | > 64 | > 64 | > 64 | > 64 | 0.125 (≈ 0.167 µM) | 4 (≈ 5.34 µM) | 8 (≈ 10.7 µM) | 0.125 (≈ 0.167 µM) | 0.25 (≈ 0.334 µM) | 16 (≈ 21.4 µM) | > 64 | 2 (≈ 2.67 µM) | 16 (≈ 21.4 µM) | > 64 | 0.03 (≈ 0.0401 µM) | > 64 | > 64 | > 64 | > 64 | > 64 | MIC50 (Streptococcus pyogenes [8]): 8 µg/mL (≈ 10.7 µM); MIC90 (Streptococcus pyogenes [8]): 8 µg/mL (≈ 10.7 µM); MIC (Streptococcus pneumoniae [16]): 0.03 µg/mL (≈ 0.0401 µM); MIC (Streptococcus pneumoniae [17]): > 64 µg/mL; MIC (Streptococcus pneumoniae [18]): > 64 µg/mL; MIC (Streptococcus pneumoniae [19]): 2 µg/mL (≈ 2.67 µM); MIC (Streptococcus pneumoniae [20]): > 64 µg/mL; MIC (Streptococcus pyogenes [21]): 1 µg/mL (≈ 1.34 µM); MIC (Streptococcus pyogenes [22]): > 64 µg/mL; MIC (Streptococcus pyogenes [23]): 4 µg/mL (≈ 5.34 µM); MIC (Streptococcus pyogenes [24]): > 64 µg/mL; MIC (Streptococcus pyogenes [25]): 4 µg/mL (≈ 5.34 µM); MIC (Streptococcus pyogenes [26]): 8 µg/mL (≈ 10.7 µM); MIC (Streptococcus pyogenes [27]): 8 µg/mL (≈ 10.7 µM)
CC[C@H]1OC(=O)[C@@](C)(F)C(=O)[C@H](C)[C@@H](O[C@@H]2O[C@H](C)C[C@H](N(C)C)[C@H]2O)[C@](C)(OC)C[C@@H](C)C(=O)[C@H](C)[C@H]2N(CCCCn3cc(-c4cccc(N)c4)nn3)C(=O)O[C@]12C [SOLITHROMYCIN] | 0.03 (≈ 0.0355 µM) | 0.25 (≈ 0.296 µM) | 0.03 (≈ 0.0355 µM) | 0.25 (≈ 0.296 µM) | 0.008 (≈ 0.00947 µM) | 0.03 (≈ 0.0355 µM) | 0.125 (≈ 0.148 µM) | 0.015 (≈ 0.0178 µM) | 0.03 (≈ 0.0355 µM) | 0.03 (≈ 0.0355 µM) | 0.125 (≈ 0.148 µM) | 0.06 (≈ 0.071 µM) | 0.03 (≈ 0.0355 µM) | 0.125 (≈ 0.148 µM) | 0.008 (≈ 0.00947 µM) | 0.06 (≈ 0.071 µM) | 2 (≈ 2.37 µM) | 0.03 (≈ 0.0355 µM) | 0.016 (≈ 0.0189 µM) | 0.008 (≈ 0.00947 µM) | MIC50 (Streptococcus pneumoniae [28]): 0.03 µg/mL (≈ 0.0355 µM); MIC90 (Streptococcus pneumoniae [28]): 0.5 µg/mL (≈ 0.592 µM); MIC90 (Streptococcus pneumoniae [3]): 0.06 µg/mL (≈ 0.071 µM); MIC50 (Streptococcus pneumoniae [29]): 0.125 µg/mL (≈ 0.148 µM); MIC90 (Streptococcus pneumoniae [29]): 0.25 µg/mL (≈ 0.296 µM); MIC (Streptococcus pneumoniae [16]): 0.004 µg/mL (≈ 0.00473 µM); MIC (Streptococcus pneumoniae [17]): 0.25 µg/mL (≈ 0.296 µM); MIC (Streptococcus pneumoniae [18]): 1 µg/mL (≈ 1.18 µM); MIC (Streptococcus pneumoniae [19]): 0.008 µg/mL (≈ 0.00947 µM); MIC (Streptococcus pneumoniae [20]): 0.016 µg/mL (≈ 0.0189 µM); MIC (Streptococcus pyogenes [21]): 0.016 µg/mL (≈ 0.0189 µM); MIC (Streptococcus pyogenes [22]): 1 µg/mL (≈ 1.18 µM); MIC (Streptococcus pyogenes [23]): 0.03 µg/mL (≈ 0.0355 µM); MIC (Streptococcus pyogenes [30]): 0.016 µg/mL (≈ 0.0189 µM); MIC (Streptococcus pyogenes [24]): 0.5 µg/mL (≈ 0.592 µM); MIC (Streptococcus pyogenes [31]): 0.125 µg/mL (≈ 0.148 µM); MIC (Streptococcus pyogenes [25]): 0.5 µg/mL (≈ 0.592 µM); MIC (Streptococcus pyogenes [26]): 0.03 µg/mL (≈ 0.0355 µM)
